Data on 22 compounds can be found in PubChem BioAssay AID871 (The Scripps Research Institute Molecular Screening Center, 2007).

Among all 190,000 compounds or so, about 1,800 (0.95%) were called active. This excerpt belongs to a sample that is enriched for actives. Values without a mark were called inactive.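 The calls were made as follows: active = activation above the screen-wide mean of compound activation plus 3 SD (cut at about 130% in these data); inactive = the rest.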

The nature of this experiment: enhancers of STAT3 transcriptional signaling – U3A cells, luciferase, luminescence, MLSCN library, primary screen (AID 871).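 Also: 0% = background luminescence of wells with medium and substrate only.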 As to conditions: IL-6 STAT3-luciferase reporter, at 5.6 µM, stronger effect = higher value, 100% = signal with IL-6 EC80 alone. The procedure, abridged:
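system = STAT3-luciferase reporter U3A cells | reagent = IL-6 stimulus at 33 ng/mL final | timing = 1 h compound pre-exposure, 6 h IL-6 stimulation, 37 °C | measured by = luminescence | evaluation = % activation versus median of IL-6-stimulated wells | control set = IL-6-only wells as 100% reference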
(A reporter such as luciferase makes a cellular process visible.)
Regarding `Cc1ccccc1CC1(CO)CCCN(Cc2ccc3c(c2)OCCO3)C1` (configuration not stated), the activation (% of control) is 93.5%. For the compound `COc1ccc(-n2c(=S)[nH]c3sc4c(c3c2=O)CCc2ccccc2-4)cc1`, the activation (% of control) was 112%. With `CCOc1ccc(N=Cc2c(O)n(-c3cccc(C)n3)c(=O)c3ccccc23)cc1` the figure was 78.3%; with `COCc1ccc(C(=O)N2CCc3c([nH]c4ccccc34)C2c2ccccn2)s1` (configuration not stated), 96.9%.

For the compound `C=CCn1c(-c2ccccc2OCC)n[nH]c1=S`, the activation (% of control) is 158% (active).

Consider `Cc1scc(C(=O)NNC(=S)NCC(C)C)c1C`, for which the activation (% of control) is 97.6%. With `O=C(CN1CCc2ccccc21)NC(c1ccccc1)c1ccccc1`, the activation (% of control) is 103%. For `COc1cc(OC)cc(C(=O)N[C@H](C(=O)Nc2nc3ccccc3[nH]2)C(C)C)c1` the value was 148% (active); for `C=CCn1c(C)cc(C2=NNC(=NCC)SC2)c1C`, 8.94%. With `N#Cc1ccccc1NC(=O)COc1c(Br)cc(Br)c2cccnc12`, the activation (% of control) was 151% (active). For `COc1cc2c(cc1OC)CN(C(=O)c1cc(=O)c3ccccc3o1)CC2` the value was 92.7%.

Turning to `Cc1ccc(OCC(=O)N/N=C\c2ccco2)c(C)c1`, the activation (% of control) was 92.2%.

As for `Cc1c(Cl)cnc(NC(=O)COC(=O)c2ccc(S(=O)(=O)NCc3ccco3)cc2)c1Cl`, the activation (% of control) is 103%. With `COC(=O)c1ccc(CSc2nc3ccccc3c(=O)n2-c2cccc(OC)c2)o1` the figure was 101%; with `CCCc1nnc(SCC(=O)N2C(C)CCCC2C)n1CC` (configuration not stated), 105%.

For the compound `O=C(N/N=C1\CCSC1)c1cc(Cl)ccc1O`, the activation (% of control) is 100%. In the case of `CN1CCN(c2ccc(S(=O)(=O)Nc3ccccc3)cc2[N+](=O)[O-])CC1`, the activation (% of control) was 79.1%.

`CCC(C)C(=O)Nc1cc([N+](=O)[O-])ccc1Cl` (configuration not stated): the activation (% of control) is 103%. Consider `N#Cc1ncc(C(F)(F)F)cc1Oc1cccnc1`, for which the activation (% of control) is 107%. With `Cc1ccc2cc(C)c(N3CCC(C)CC3)nc2c1` the figure was 86.1%. On to `COc1ccc(C2C(C(C)=O)=C(O)C(=O)N2c2nccs2)cc1` (configuration not stated), for which the activation (% of control) was 134% (active). For `CC(=O)NC1(c2ccc(F)cc2)CCN(C(=O)c2c(F)cccc2F)CC1`, the activation (% of control) is 104%.
